Converted amounts (≈) assume the structure as drawn.
Legend:
HT-29 [1] = assay: Hypoxic cytotoxicity ratio, ratio of IC50 for human HT-29 cells in oxic (aerobic) condition to IC50 for human HT-29 cells in hypoxic (anoxic) conditions; assay type: functional
In short: (§1)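 HCR was calculated as IC50(oxic)/IC50(hypoxic) after 4 h drug exposure at 20% O₂ or <20 ppm O₂, with SRB read-out 5 days later.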

SK-OV-3 [2] = assay: Cytotoxicity against human SKOV3 cells assessed as reduction of cell density incubated for 4 hrs in oxic (aerobic) condition measured 5 days post dose by SRB assay; assay type: functional, cell-based
In short: (§2)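 Log-phase monolayers given a 4 h drug exposure under aerobic (20% O₂) or anoxic (<20 ppm O₂) conditions. Cells were then stained with sulforhodamine B 5 days later. IC50 was interpolated as the concentration that cut cell density to 50% of same-plate controls. Values are means of two to seven experiments.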

[3] = Solubility in alphaMEM culture medium containing 5% FCS at 22 degC; assay type: physicochemical
In short: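 Solubility was measured in αMEM with 5% FCS, equilibrated with 5% CO₂/air, at 22 °C.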

PC-3 [4] = assay: Cytotoxicity against human PC3 cells assessed as reduction of cell density incubated for 4 hrs in oxic (aerobic) condition measured 5 days post dose by SRB assay; assay type: functional, cell-based; in short: as §2
SK-OV-3 [5] = assay: Cytotoxicity against human SKOV3 cells assessed as reduction of cell density incubated for 4 hrs in hypoxic (anoxic) condition measured 5 days post dose by SRB assay; assay type: functional, cell-based; in short: as §2
A549 [6] = assay: Cytotoxicity against human A549 cells over-expressing human NADPH/cytochrome P450 oxidoreductase assessed as reduction of cell density incubated for 4 hrs in oxic (aerobic) condition measured 5 days post dose by SRB assay; assay type: functional, cell-based; in short: as §2
A549 [7] = assay: Cytotoxicity against human A549 cells assessed as reduction of cell density incubated for 4 hrs in oxic (aerobic) condition measured 5 days post dose by SRB assay; assay type: functional, cell-based; in short: as §2
HCT-116 [8] = assay: Cytotoxicity against human HCT116 cells assessed as reduction of cell density incubated for 4 hrs in oxic (aerobic) condition measured 5 days post dose by SRB assay; assay type: functional, cell-based; in short: as §2
A549 [9] = assay: Hypoxic cytotoxicity ratio, ratio of IC50 for human A549 cells ells over-expressing human NADPH/cytochrome P450 oxidoreductase in oxic (aerobic) condition to IC50 for human A549 cells ells over-expressing human NADPH/cytochrome P450 oxidoreductase in hypoxic (anoxic) conditions; assay type: functional; in short: as §1
NCI-H460 [10] = assay: Cytotoxicity against human H460 cells assessed as reduction of cell density incubated for 4 hrs in hypoxic (anoxic) condition measured 5 days post dose by SRB assay; assay type: functional, cell-based; in short: as §2
SiHa [11] = assay: Hypoxic cytotoxicity ratio, ratio of IC50 for human SiHa cells in oxic (aerobic) condition to IC50 for human SiHa cells in hypoxic (anoxic) conditions; assay type: functional; in short: as §1
A-375 [12] = assay: Cytotoxicity against human A375 cells assessed as reduction of cell density incubated for 4 hrs in hypoxic (anoxic) condition measured 5 days post dose by SRB assay; assay type: functional, cell-based; in short: as §2
C-33-A [13] = assay: Cytotoxicity against human C33A cells assessed as reduction of cell density incubated for 4 hrs in oxic (aerobic) condition measured 5 days post dose by SRB assay; assay type: functional, cell-based; in short: as §2
A549 [14] = assay: Cytotoxicity against human A549 cells assessed as reduction of cell density incubated for 4 hrs in hypoxic (anoxic) condition measured 5 days post dose by SRB assay; assay type: functional, cell-based; in short: as §2
SiHa [15] = assay: Cytotoxicity against human SiHa cells assessed as reduction of cell density incubated for 4 hrs in oxic (aerobic) condition measured 5 days post dose by SRB assay; assay type: functional, cell-based; in short: as §2
A549 [16] = assay: Hypoxic cytotoxicity ratio, ratio of IC50 for human A549 cells in oxic (aerobic) condition to IC50 for human A549 cells in hypoxic (anoxic) conditions; assay type: functional; in short: as §1
SiHa [17] = assay: Cytotoxicity against human SiHa cells assessed as reduction of cell density incubated for 4 hrs in hypoxic (anoxic) condition measured 5 days post dose by SRB assay; assay type: functional, cell-based; in short: as §2
HCT-116 [18] = assay: Cytotoxicity against human HCT116 cells assessed as reduction of cell density incubated for 4 hrs in hypoxic (anoxic) condition measured 5 days post dose by SRB assay; assay type: functional, cell-based; in short: as §2
HT-29 [19] = assay: Cytotoxicity against human HT-29 cells assessed as reduction of cell density incubated for 4 hrs in oxic (aerobic) condition measured 5 days post dose by SRB assay; assay type: functional, cell-based; in short: as §2
[20] = Cytotoxicity against human H1299 cells assessed as reduction of cell density incubated for 4 hrs in oxic (aerobic) condition measured 5 days post dose by SRB assay; assay type: functional, cell-based; settings: NCI-H1299; in short: as §2
[21] = Cytotoxicity against human H1299 cells assessed as reduction of cell density incubated for 4 hrs in hypoxic (anoxic) condition measured 5 days post dose by SRB assay; assay type: functional, cell-based; settings: NCI-H1299; in short: as §2
SK-OV-3 [22] = assay: Hypoxic cytotoxicity ratio, ratio of IC50 for human SKOV3 cells in oxic (aerobic) condition to IC50 for human SKOV3 cells in hypoxic (anoxic) conditions; assay type: functional; in short: as §1
NCI-H460 [23] = assay: Hypoxic cytotoxicity ratio, ratio of IC50 for human H460 cells in oxic (aerobic) condition to IC50 for human H460 cells in hypoxic (anoxic) conditions; assay type: functional; in short: as §1
HCT-116 [24] = assay: Hypoxic cytotoxicity ratio, ratio of IC50 for human HCT116 cells in oxic (aerobic) condition to IC50 for human HCT116 cells in hypoxic (anoxic) conditions; assay type: functional; in short: as §1
C-33-A [25] = assay: Cytotoxicity against human C33A cells assessed as reduction of cell density incubated for 4 hrs in hypoxic (anoxic) condition measured 5 days post dose by SRB assay; assay type: functional, cell-based; in short: as §2
HT-29 [26] = assay: Cytotoxicity against human HT-29 cells assessed as reduction of cell density incubated for 4 hrs in hypoxic (anoxic) condition measured 5 days post dose by SRB assay; assay type: functional, cell-based; in short: as §2
NCI-H460 [27] = assay: Cytotoxicity against human H460 cells assessed as reduction of cell density incubated for 4 hrs in oxic (aerobic) condition measured 5 days post dose by SRB assay; assay type: functional, cell-based; in short: as §2
PC-3 [28] = assay: Hypoxic cytotoxicity ratio, ratio of IC50 for human PC3 cells in oxic (aerobic) condition to IC50 for human PC3 cells in hypoxic (anoxic) conditions; assay type: functional; in short: as §1
A-375 [29] = assay: Hypoxic cytotoxicity ratio, ratio of IC50 for human A375 cells in oxic (aerobic) condition to IC50 for human A375 cells in hypoxic (anoxic) conditions; assay type: functional; in short: as §1
PC-3 [30] = assay: Cytotoxicity against human PC3 cells assessed as reduction of cell density incubated for 4 hrs in hypoxic (anoxic) condition measured 5 days post dose by SRB assay; assay type: functional, cell-based; in short: as §2
[31] = Hypoxic cytotoxicity ratio, ratio of IC50 for human H1299 cells in oxic (aerobic) condition to IC50 for human H1299 cells in hypoxic (anoxic) conditions; assay type: functional, NCI-H1299; in short: as §1
A549 [32] = assay: Cytotoxicity against human A549 cells ells over-expressing human NADPH/cytochrome P450 oxidoreductase assessed as reduction of cell density incubated for 4 hrs in hypoxic (anoxic) condition measured 5 days post dose by SRB assay; assay type: functional, cell-based; in short: as §2
C-33-A [33] = assay: Hypoxic cytotoxicity ratio, ratio of IC50 for human C33A cells in oxic (aerobic) condition to IC50 for human C33A cells in hypoxic (anoxic) conditions; assay type: functional; in short: as §1
A-375 [34] = assay: Cytotoxicity against human A375 cells assessed as reduction of cell density incubated for 4 hrs in oxic (aerobic) condition measured 5 days post dose by SRB assay; assay type: functional, cell-based; in short: as §2

With `COc1cc2cc(C(=O)N3CC(COS(=O)(=O)Cc4ccccc4)c4c3cc([N+](=O)[O-])c3ccccc43)[nH]c2c(OC)c1OC` (centres undefined) the “Ratio IC50” value (HT-29 [1]) was 37, the IC50 (SK-OV-3 [2]) was 12 µM and the solubility [3] was 17 µM (≈ 10.7 µg/mL). The IC50 (PC-3 [4]) was 1900 nM, the IC50 (SK-OV-3 [5]) was 82 nM and the IC50 (A549 [6]) was 930 nM. The IC50 (A549 [7]) was 1080 nM, the IC50 (HCT-116 [8]) was 530 nM and the “Ratio IC50” value (A549 [9]) was 16.5. The IC50 (NCI-H460 [10]) was 100 nM, the “Ratio IC50” value (SiHa [11]) was 30.1 and the IC50 (A-375 [12]) was 410 nM. The IC50 (C-33-A [13]) was 430 nM, the IC50 (A549 [14]) was 400 nM and the IC50 (SiHa [15]) was 3000 nM. For the same compound, the “Ratio IC50” value (A549 [16]) was 3.73, the IC50 (SiHa [17]) was 450 nM and the IC50 (HCT-116 [18]) was 50 nM. For the same compound, the IC50 (HT-29 [19]) was 9.8 µM, the IC50 [20] was 510 nM and the IC50 [21] was 160 nM. The “Ratio IC50” value (SK-OV-3 [22]) was 246, the “Ratio IC50” value (NCI-H460 [23]) was 7.19 and the “Ratio IC50” value (HCT-116 [24]) was 12.1. For the same compound, the IC50 (C-33-A [25]) was 33 nM, the IC50 (HT-29 [26]) was 360 nM and the IC50 (NCI-H460 [27]) was 250 nM. For the same compound, the “Ratio IC50” value (PC-3 [28]) was 10.2, the “Ratio IC50” value (A-375 [29]) was 4.12 and the IC50 (PC-3 [30]) was 210 nM. The “Ratio IC50” value [31] was 3.6, the IC50 (A549 [32]) was 95 nM and the “Ratio IC50” value (C-33-A [33]) was 15.6. It also gave an IC50 (A-375 [34]) of 1230 nM.

Reference: ChEMBL document CHEMBL1811874, “The effect of sulfonate leaving groups on the hypoxia-selective toxicity of nitro analogs of the duocarmycins” (Bioorg Med Chem, 2011)
